# AHR activator: activates the human aryl hydrocarbon receptor; P35869; AHR-responsive luciferase reporter cells, luminescence; activation, % at 5 µM; 320,000 compounds, 2.5% hits; AID 2796; in the data active = activation above about 47%;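 note: 0% = vehicle wells and 100% = reference agonist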
# Target sequence (P35869 whole entry, looked up): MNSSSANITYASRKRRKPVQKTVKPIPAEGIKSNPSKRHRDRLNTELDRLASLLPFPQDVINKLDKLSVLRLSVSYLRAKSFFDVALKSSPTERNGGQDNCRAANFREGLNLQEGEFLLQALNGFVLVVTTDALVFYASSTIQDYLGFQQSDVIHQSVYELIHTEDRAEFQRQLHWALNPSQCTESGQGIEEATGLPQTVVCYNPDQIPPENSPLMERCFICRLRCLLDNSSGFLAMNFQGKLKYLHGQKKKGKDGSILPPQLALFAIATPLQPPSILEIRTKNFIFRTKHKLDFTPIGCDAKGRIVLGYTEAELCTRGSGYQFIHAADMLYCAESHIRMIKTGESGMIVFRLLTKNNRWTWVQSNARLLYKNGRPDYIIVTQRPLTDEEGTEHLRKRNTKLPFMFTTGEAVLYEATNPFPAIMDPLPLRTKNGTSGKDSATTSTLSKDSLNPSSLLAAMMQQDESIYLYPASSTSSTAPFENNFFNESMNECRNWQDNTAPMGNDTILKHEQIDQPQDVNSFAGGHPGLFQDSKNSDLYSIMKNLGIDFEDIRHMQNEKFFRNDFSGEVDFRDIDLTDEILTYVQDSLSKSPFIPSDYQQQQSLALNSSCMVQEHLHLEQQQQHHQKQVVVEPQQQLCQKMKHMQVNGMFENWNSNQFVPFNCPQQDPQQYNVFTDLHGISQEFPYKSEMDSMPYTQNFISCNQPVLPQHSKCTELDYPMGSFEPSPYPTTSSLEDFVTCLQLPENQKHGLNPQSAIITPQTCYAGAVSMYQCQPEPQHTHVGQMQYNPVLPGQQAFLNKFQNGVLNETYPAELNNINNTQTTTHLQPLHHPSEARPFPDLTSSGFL
# ABCB6 inh 2: inhibitors of human ABC transporter ABCB6 | Q9NP58 | K562-ABCB6 porphyrin accumulation, flow cytometry, 1 h; stronger effect = lower value | fluorescence ratio to DMSO, % at 10 µM | 360,000 compounds, 0.19% hits;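 active = fluorescence ratio to DMSO below 75%, the collection mean minus 3 SD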;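 note: signal is porphyrin accumulated inside mitochondria; 100% equals median channel fluorescence of DMSO control wells; lower ratio means ABCB6 inhibition with less porphyrin fluorescence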
# GAA850 FXN act: frataxin GAA850 promoter activation; AID 540364; HEK293 lucGAA850 FXN promoter luciferase reporter, 24 h; percent of 10 µM SAHA response; 360,000 compounds, 0.56% hits; activation, % at 6 µM;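 active = activation above the average of all compounds screened plus 3 SD, cutoff fixed separately per campaign, cut at about 7.5% in these data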;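 note: 0% = DMSO wells and 100% = 10 µM SAHA wells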
# STAT3 activator: activators of IL-6 induced STAT3 signaling | 190,000 compounds, 0.91% hits | AID 871 | U3A cells, IL-6 STAT3-luciferase reporter, luminescence; 100% = signal with IL-6 EC80 alone | activation (% of control), % at 5.6 µM;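 active = activation above the screen-wide mean of compound activation plus 3 SD, cut at about 130% in these data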;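 note: 0% = background luminescence of wells with medium and substrate only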
#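 Test system: Human STAT1-deficient U3A cells with stable STAT3-luciferase reporter | Also added: Interleukin-6, 33 ng/mL | Timing: Compound pre-incubation 1 h before IL-6, then 6 h stimulation at 37 °C | Technique: Luciferase reporter luminescence | Read-out: Percent of IL-6-only median luminescence | Benchmarks: IL-6-only wells as 100% reference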
# An asterisk follows results filed as active; . = not tested or not shown. Sampled rows, rich in hits. Any-hit rate of the full collection: about 3.3%.
SMILES,AHR activator,ABCB6 inh 2,GAA850 FXN act,STAT3 activator
CC(=O)Nc1ccc(/C(C)=N\NC(=O)c2ccc(-c3ccccc3)cc2)cc1,14,.,.,113
COc1ccc(C(=O)Nc2ccccc2C(=O)Nc2cc(C)ccn2)cc1,56*,110,4,.
Cc1cc(C(=O)N/N=C/c2ccc3c(c2)OCO3)c(C)n1-c1ccc(F)cc1,7,103,2,110
COC(=O)C1CCN(C(=O)C2CCC(=O)N(CCc3cccc(F)c3)C2)CC1 (stereo not drawn),-1,100,1,.
O=C(Nc1nc2c(s1)CCCC2)c1cccs1,59*,96,-2,52
Cc1ccc(N=Nc2cc(C)ccc2N)cc1,-1,101,2,.
CCCOc1c(Br)cc(C(=O)NCC)cc1OC,79*,90,2,96
C[C@H](O)[C@@H]1C(=O)N2CCc3c([nH]c4ccccc34)[C@@H]2C[C@@H]1N(C)C(=O)Nc1cc(Cl)cc(Cl)c1,.,97,-1,.
Cn1nc(C(=O)Nc2ccc(Cl)cc2)cc1C(=O)Nc1ccc(Cl)cc1,72*,89,-1,.
COc1cc(/C=N/NC(N)=O)cc(Br)c1OCc1ccccc1C,26,99,4,99
O=C(COc1ccccc1/C=C1\SC(=O)NC1=O)Nc1ccccc1,57*,105,2,103
CN(C)C(=C(C#N)C#N)N1CCN(c2ccc(Cl)cc2)CC1,68*,95,-1,88
O=C1c2ccccc2C(=O)N1CCCCN(C(=O)c1cccc([N+](=O)[O-])c1)c1ccc(Cl)cc1,72*,91,2,101
COc1cc(C(=O)OCc2csc(CC(=O)Nc3ccccc3C)n2)ccc1OCC(C)C,.,99,1,.
CN1CCN(c2ccccc2NC(=O)c2ccc(-c3ccc(Cl)c(Cl)c3)o2)CC1,63*,98,3,.
Cn1nccc1NS(=O)(=O)c1ccc(C(C)(C)C)cc1,1,95,2,.
CSc1nsc(SC)c1C(=O)Nc1ccc(Cl)cc1,58*,99,1,.
Cc1ccc(C(=O)Oc2oc(-c3ccccc3)nc2C=Nc2ccc(N(C)C)cc2)cc1,58*,97,3,93
Cc1ccc(CNc2nc3ccccc3s2)s1,68*,102,-2,40
Nc1nc(NCC2CCCO2)nc(Nc2ccc(F)cc2)c1[N+](=O)[O-] (stereo not drawn),76*,108,2,94
CCSc1nc2c(c(=O)[nH]1)C(c1ccncc1)C(C(=O)OC(C)C)=C(C)N2 (stereo not drawn),48*,98,4,111
CC(=O)N(CCc1ccccc1C)Cc1cc2cc3c(cc2[nH]c1=O)OCO3,61*,103,-3,101
COc1ccc(NC(=O)c2oc3ccccc3c2NC(=O)C2CCCO2)cc1OC (stereo not drawn),0,96,3,82
CC1CCC(NC(=O)c2ccc3c(c2)OCO3)CC1 (stereo not drawn),25,96,1,.
CC(=O)Nc1sc2c(c1C#N)CCCCC2,11,99,1,99
SMILES,AHR activator,ABCB6 inh 2,GAA850 FXN act,STAT3 activator
Cc1cccc2cc(COC(=O)c3ccccn3)c(=O)[nH]c12,3,94,2,101
CC(C)CN1CC(COCc2ccccc2)Oc2ccccc2S1(=O)=O (stereo not drawn),.,97,-2,.
CSc1nsc(SC)c1C(=O)Nc1ccc(C)cc1,33,84,4,101
COCc1nc2ccccc2n1CCOc1ccccc1OC,2,99,0,98
O=C(O)c1cc(N=Nc2c(O)ccc3ccccc23)cc(C(=O)O)c1,.,106,1,116
O=C1OC(C(=O)Nc2ccccc2)Cc2ccccc21 (stereo not drawn),15,97,3,97
O=c1[nH]c(CSc2cccc[n+]2[O-])nc2ccccc12,48*,98,-3,.
Cc1ccc(-n2nc(C)c3c2OC(N)=C(C#N)C3c2ccccc2F)cc1 (stereo not drawn),66*,103,-3,146*
Cc1noc(C(=O)Nc2sc3c(c2C#N)CCC3)c1Cl,47*,88,1,105
COc1ccc(-c2cn3cc(Cl)ccc3n2)cc1OC,56*,95,5,132
Cc1cc(C)c2c(N)c(C(=O)c3cccc(Cl)c3)sc2n1,48*,101,-2,94
CCN(CC)c1ccc(C(=O)Nc2ccccc2)cc1[N+](=O)[O-],53*,102,2,96
Cc1ccc(C(=O)Nc2nc(-c3cccnc3)cs2)o1,70*,87,2,87
O=C(N/N=C/c1ccc2c(c1)OCO2)c1ccc2c(c1)OCCO2,47,94,1,109
CC(=O)c1cccc(Nc2cc(C)nc3c(C)cccc23)c1,50*,99,1,.
NCCCn1c(C(=O)c2cc(Cl)c(N)c(Cl)c2)c2ccc([N+](=O)[O-])cc2[n+]1[O-],115*,99,-2,.
CCn1cnc2c(Nc3cccc(Cl)c3)nc(C#N)nc21,22,88,6,.
O=C(NCCc1ccccc1)C1CC(=O)N(CCc2ccccc2)C1 (stereo not drawn),1,95,0,.
O/C(=C\c1nc2ccccc2nc1/C=C(\O)c1ccccc1)c1ccccc1,70*,198,5,145*
CCOC(=O)C(NC(=O)Nc1ccc(F)cc1)(OCC)C(F)(F)F (stereo not drawn),-1,88,2,106
NC(=S)N/N=C/c1c[nH]c2ccc(OCc3ccccc3)cc12,71*,99,-5,.
Cn1c(=N)n(CC(=O)c2cccs2)c2ccccc21,49*,88,7,137*
CCOc1ccccc1NC(=O)c1oc2ccccc2c1NC(=O)C1CCCO1 (stereo not drawn),49*,89,0,100
COc1ccc2[nH]c(C(=O)N/N=C/c3ccc(O)cc3O)cc2c1,.,111,-10,.
COc1cccc(NC(=S)Nc2cc(C)cc(C)n2)c1,66*,93,7,.
SMILES,AHR activator,ABCB6 inh 2,GAA850 FXN act,STAT3 activator
COc1cccc(C2CC(c3ccc(Br)cc3)=NN2C(=O)c2ccncc2)c1OC (stereo not drawn),-3,101,-1,101
COc1ccccc1OCC(=O)N/N=C/c1c(O)ccc2ccccc12,51*,104,-6,.
COc1ccccc1NC(=O)C(=O)Nc1ccccn1,39,100,1,141*
CCCCCN(C(=O)CCC(=O)OCc1ccccc1F)c1c(N)n(CCCC)c(=O)[nH]c1=O,2,93,-2,.
COc1ccccc1NC(=O)c1cc(Br)ccc1Cl,65*,97,0,84
COc1ccccc1C(=O)NC(=S)Nc1cccnc1Cl,75*,101,0,.
CN=c1scc(C)n1/N=C/c1ccc(O)cc1,-3,100,1,85
CC1CCC(NC(=O)C2CCC(CNc3c(N4CCCCC4)c(=O)c3=O)CC2)CC1 (stereo not drawn),0,95,2,.
